This note sets out measurements from ChEMBL document CHEMBL3108704, “Novel endoperoxide-based transmission-blocking antimalarials with liver- and blood-schizontocidal activities” (ACS Med Chem Lett, 2014).

Structures are written as SMILES. The source made the active and inactive calls. The calls are words filed in the database; no cut-off is given here.

For data set [1], the system named is Plasmodium berghei. In words: Antimalarial activity against liver stage of Plasmodium berghei infected in human Huh7 cells after 48 hrs by luciferase assay. Type of data set: functional, organism-based. The note with it: Huh-7, 48 h.
For the next data set, the system named is Plasmodium falciparum. In words: Antimalarial activity against chloroquine-resistant erythrocyte stage of Plasmodium falciparum W2 after 48 hrs. Type of data set: functional, organism-based. The note with it: W2, 48 h.
The subject of a further data set is Huh-7. In words: Cytotoxicity against human HuH7 cells assessed as cell viability by Alamar Blue assay. It counts as cell-based.
Data set [2] concerns Plasmodium berghei. The experiment in a line: Antisporogonic activity against GFP expressing Plasmodium berghei ANKA infected in BALB/c mouse assessed as inhibition of appearance of oocysts in Anopheles gambiae level at 25 umol/kg, ip by microscopic analysis (reference value: 83.6%). Type of data set: functional.
For data set [3], the system named is Plasmodium berghei. The experiment in a line: Antisporogonic activity against GFP expressing Plasmodium berghei ANKA infected in BALB/c mouse assessed as inhibition of appearance of oocysts in Anopheles gambiae level at 10 umol/kg, ip by microscopic analysis (reference value: 83.6%). Type of data set: functional.
For the next data set, the system named is Plasma. The experiment in a line: Metabolic stability of the compound in 80% human plasma assessed as formation of primaquine and carboxyprimaquine metabolite after 3 days. Particulars: 72 h. Type of data set: ADME, cell-free.
Data set [4] is described as follows: Half life in rat liver microsomes at 0.1 uM. Type of data set: ADME. The procedure, abridged:
(§1)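 Compound was incubated with rat liver microsomes at 37 °C. Half-life and in vitro intrinsic clearance (μL/min/mg protein) were determined, and in vivo hepatic extraction ratio was predicted from them.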

A short description of data set [5]: Intrinsic clearance in rat liver microsomes at 0.1 uM. It counts as ADME. The note with it: read-out: CLH. The essentials: as §1
The next data set relates to Mus musculus. The experiment in a line: Toxicity in Plasmodium berghei ANKA infected C57Bl/6J mouse assessed as adverse reactions at 30 mg/kg, ip qd for 5 days measured on day 5. It counts as organism-based. Details: dose 30 mg/kg, route intraperitoneal. The note with it: in vivo, 120 h. The essentials: (§2)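 Male C57Bl/6J mice were infected with GFP-expressing P. berghei ANKA on day 0. From day 4, compound was given i.p. at 30 mg/kg b.w. once daily for 5 consecutive days. Parasitemia was monitored daily by microscopy and flow cytometry. Survival was followed to the end of the experiment, and adverse reactions were recorded.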

Data set [6] relates to Plasmodium berghei. The experiment in a line: Antimalarial activity against GFP expressing Plasmodium berghei ANKA infected in C57Bl/6J mouse assessed as reduction of parasitemia at 30 mg/kg, ip qd for 5 days measured on day 5. Type of data set: functional, organism-based. Also noted: dose 30 mg/kg. The essentials: as §2
Data set [7] deals with Plasmodium berghei. The experiment in a line: Antimalarial activity against GFP expressing Plasmodium berghei ANKA infected in C57Bl/6J mouse assessed as host survival at 30 mg/kg, ip qd for 5 days measured on day 5. Type of data set: functional, organism-based. Details: dose 30 mg/kg. The essentials:
as §2

Regarding `C[C@@H]1CC[C@H]2[C@@H](C)C(=O)O[C@@H]3O[C@@]4(C)CC[C@@H]1[C@]32OO4` [ARTEMISININ], the IC50 in the data set with Plasmodium berghei [1] is greater than 10000 nM; in the data set with Plasmodium falciparum it was 8.2 nM.

Regarding `COc1cc(NC(C)CCCNCC2CCC3(CC2)OOC2(OO3)C3CC4CC(C3)CC2C4)c2ncccc2c1` (stereo not given), the IC50 with Huh-7 was 5020 nM; with Plasmodium berghei [1], greater than 1000 nM; with Plasmodium falciparum it was 45.2 nM. In addition, in the data set with Plasmodium berghei [2], the inhibition in vivo at 25 µmol/kg is 5.9%. For the same molecule, in the data set on Plasmodium berghei [3], the inhibition in vivo at 10 µmol/kg worked out at 42.9%. Moreover, the Stability entry with Plasma is “Stable”. Moreover, the half-life at 0.1 µM in [4] is 27 min. Moreover, the microsomal CLint at 0.1 µM in data set [5] stood at 51.2 µL/min/mg.

Take `COc1cc(NC(C)CCCN)c2ncccc2c1` (stereo not given) [PRIMAQUINE]: the inhibition in vivo at 25 µmol/kg in the data set with Plasmodium berghei [2] stood at 2.2%. Further, the inhibition in vivo at 10 µmol/kg in the data set on Plasmodium berghei [3] was found to be 35.5%.

`COc1cc(NC(C)CCCNC(=O)C2CCC3(CC2)OOC2(OO3)C3CC4CC(C3)CC2C4)c2ncccc2c1` (stereo not given): the Activity result in the data set with Mus musculus is on record as “Non-toxic”. The concentration for half-maximal inhibition (IC50) is greater than 100000 nM with Huh-7, 538 nM in the data set on Plasmodium berghei [1] and 21.1 nM in the data set on Plasmodium falciparum. Also, the outcome with Plasmodium berghei [6] and in the data set on Plasmodium berghei [7] was Active. The inhibition in vivo at 25 µmol/kg in the data set with Plasmodium berghei [2] worked out at 0%. Also, in the data set with Plasmodium berghei [3], the inhibition in vivo at 10 µmol/kg is 68.6%. In the data set with Plasma, the Stability result was “Stable”. Also, in [4], the half-life at 0.1 µM was determined as 10 min. Further, the microsomal CLint at 0.1 µM in [5] was determined as 133 µL/min/mg.

`COc1cc(NC(C)CCCNC(=O)CC2CCC3(CC2)OOC2(OO3)C3CC4CC(C3)CC2C4)c2ncccc2c1` (stereo not given): the IC50 is 2570 nM in the data set on Huh-7, 604 nM with Plasmodium berghei [1] and 36.5 nM in the data set with Plasmodium falciparum. For the same molecule, in the data set on Plasmodium berghei [2], the inhibition in vivo at 25 µmol/kg was found to be 11.4%. Also, the inhibition in vivo at 10 µmol/kg in the data set with Plasmodium berghei [3] is 66.7%.

As to `COc1cc(NC(C)CCCNC(=O)c2ccc(CO[C@H]3O[C@@H]4O[C@]5(C)CC[C@H]6[C@H](C)CC[C@@H]([C@H]3C)[C@@]46OO5)cc2)c2ncccc2c1` (stereo not given in full), the half-maximal inhibitory concentration (IC50) was 73000 nM with Huh-7, 67 nM in the data set with Plasmodium berghei [1] and 5.1 nM with Plasmodium falciparum.

On to `COc1cc(NC(C)CCCNCc2ccc(CO[C@H]3O[C@@H]4O[C@]5(C)CC[C@H]6[C@H](C)CC[C@@H]([C@H]3C)[C@@]46OO5)cc2)c2ncccc2c1` (stereo not given in full), for which the values for the concentration for half-maximal inhibition (IC50) with Plasmodium berghei [1] and in the data set with Plasmodium falciparum were 155 nM and 12.5 nM, respectively.

Take `COc1cc(NC(C)CCCNCC[C@H]2O[C@@H]3O[C@]4(C)CC[C@H]5[C@H](C)CC[C@@H]([C@H]2C)[C@@]35OO4)c2ncccc2c1` (stereo not given in full): the IC50 is 32800 nM in the data set on Huh-7, greater than 1000 nM in the data set on Plasmodium berghei [1] and 9.3 nM in the data set with Plasmodium falciparum.

Consider `CCOC(=O)C1CCC2(CC1)OOC1(OO2)C2CC3CC(C2)CC1C3` (stereo not given), for which the half-inhibitory concentration (IC50) in the data set with Plasmodium berghei [1] is greater than 10000 nM; in the data set with Plasmodium falciparum, 128 nM.

As to `COc1cc(NC(C)CCCNC2CCC3(CC2)OOC2(OO3)C3CC4CC(C3)CC2C4)c2ncccc2c1` (stereo not given), the IC50 with Huh-7 worked out at 8200 nM; in the data set with Plasmodium berghei [1], 330 nM; with Plasmodium falciparum, 21.6 nM. Besides, the inhibition in vivo at 25 µmol/kg in the data set with Plasmodium berghei [2] turned out to be 13.3%. Further, the inhibition in vivo at 10 µmol/kg with Plasmodium berghei [3] was 36.4%.

As for `COc1cc(NC(C)CCCNC(=O)C[C@H]2O[C@@H]3O[C@]4(C)CC[C@H]5[C@H](C)CC[C@@H]([C@H]2C)[C@@]35OO4)c2ncccc2c1` (stereo not given in full), the results for the IC50 in the data set on Plasmodium berghei [1] and with Plasmodium falciparum were 523 nM and 9.1 nM, respectively.
